Test results as given in ChEMBL document CHEMBL4715780, “Biological evaluation of tetracationic compounds based on two 1,4-diazabicyclo[2.2.2]octane moieties connected by different linkers” (Bioorg Med Chem, 2016).

Key:
Staphylococcus aureus [1] = assay: Antibacterial activity against […] Staphylococcus aureus ATCC 25923 assessed as concentration required to inhibit visible growth by CLSI protocol based serial microdilution method; type: functional
Enterococcus faecalis = assay: Antibacterial activity against Enterococcus faecalis ATCC 51299 assessed as concentration required to inhibit visible growth by CLSI protocol based serial microdilution method; type: functional
Escherichia coli [2] = assay: Antibacterial activity against Escherichia coli ATCC 25922 assessed as concentration required to inhibit visible growth by CLSI protocol based serial microdilution method; type: functional
Escherichia coli [3] = assay: Antibacterial activity against Escherichia coli ATCC 25922 assessed as bacterial growth inhibition by CLSI protocol based serial microdilution method; type: functional
Staphylococcus aureus [4] = assay: Antibacterial activity against methicillin-resistant Staphylococcus aureus CEMTC 675 assessed as concentration required to inhibit visible growth by CLSI protocol based serial microdilution method; type: functional
Staphylococcus aureus [5] = assay: Antibacterial activity against methicillin-resistant Staphylococcus aureus CEMTC 1695 assessed as concentration required to inhibit visible growth by CLSI protocol based serial microdilution method; type: functional
Staphylococcus aureus [6] = assay: Antibacterial activity against methicillin-resistant Staphylococcus aureus CEMTC 1732 assessed as concentration required to inhibit visible growth by CLSI protocol based serial microdilution method; type: functional
Pseudomonas aeruginosa [7] = assay: Bactericidal activity against Pseudomonas aeruginosa ATCC 9027 assessed as colony forming unit at 10 ug/ml measured at 4 hrs by time kill assay (reference value: 1.2 x 10^7 CFU/ml); type: functional; settings: dose 10 µg/ml
Method in brief: (§1)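 Overnight Pseudomonas aeruginosa culture adjusted in Mueller–Hinton broth to about 2.5 × 10⁵ CFU/mL. Compound added at 2.5, 5 or 10 µg/mL, then incubated at 37 °C with shaking (580 rpm) for 22 h. Viable colonies counted on plates at 2, 4, 6, 8 and 22 h. Quantification limit 100 CFU/mL; triplicate.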

Pseudomonas aeruginosa [8] = assay: Bactericidal activity against Pseudomonas aeruginosa ATCC 9027 assessed as colony forming unit at 10 ug/ml measured at 6 hrs by time kill assay (reference value: 10^8 CFU/ml); type: functional; settings: dose 10 µg/ml; method in brief: as §1
Pseudomonas aeruginosa [9] = assay: Bactericidal activity against Pseudomonas aeruginosa ATCC 9027 assessed as colony forming unit at 10 ug/ml measured at 8 hrs by time kill assay (reference value: 2.7 x 10^8 CFU/ml); type: functional; settings: dose 10 µg/ml; method in brief: as §1
Pseudomonas aeruginosa [10] = assay: Bactericidal activity against Pseudomonas aeruginosa ATCC 9027 assessed as colony forming unit at 10 ug/ml measured at 22 hrs by time kill assay (reference value: 1.7 x 10^9 CFU/ml); type: functional; settings: dose 10 µg/ml; method in brief: as §1
Pseudomonas aeruginosa [11] = assay: Bactericidal activity against Pseudomonas aeruginosa ATCC 9027 assessed as colony forming unit at 5 ug/ml measured at 4 hrs by time kill assay (reference value: 1.2 x 10^7 CFU/ml); type: functional; settings: dose 5 µg/ml; method in brief: as §1
Pseudomonas aeruginosa [12] = assay: Bactericidal activity against Pseudomonas aeruginosa ATCC 9027 assessed as colony forming unit at 5 ug/ml measured at 22 hrs by time kill assay (reference value: 1.7 x 10^9 CFU/ml); type: functional; settings: dose 5 µg/ml; method in brief: as §1
Pseudomonas aeruginosa [13] = assay: Bactericidal activity against Pseudomonas aeruginosa ATCC 9027 assessed as colony forming unit at 2.5 ug/ml measured at 4 hrs by time kill assay (reference value: 1.2 x 10^7 CFU/ml); type: functional; settings: dose 2.5 µg/ml; method in brief: as §1
Pseudomonas aeruginosa [14] = assay: Bactericidal activity against Pseudomonas aeruginosa ATCC 9027 assessed as colony forming unit at 2.5 ug/ml measured at 6 hrs by time kill assay (reference value: 10^8 CFU/ml); type: functional; settings: dose 2.5 µg/ml; method in brief: as §1
Pseudomonas aeruginosa [15] = assay: Bactericidal activity against Pseudomonas aeruginosa ATCC 9027 assessed as colony forming unit at 2.5 ug/ml measured at 8 hrs by time kill assay (reference value: 2.7 x 10^8 CFU/ml); type: functional; settings: dose 2.5 µg/ml; method in brief: as §1
Pseudomonas aeruginosa [16] = assay: Bactericidal activity against Pseudomonas aeruginosa ATCC 9027 assessed as reduction in colony forming unit at 10 ug/ml measured at 22 hrs by time kill assay relative to control; type: functional; design: scale not given: the % may be the effect or the level left; settings: dose 10 µg/ml; method in brief: as §1
Pseudomonas aeruginosa [17] = assay: Bactericidal activity against Pseudomonas aeruginosa ATCC 9027 assessed as reduction in colony forming unit at 5 ug/ml measured at 8 hrs by time kill assay relative to control; type: functional; design: scale not given: the % may be the effect or the level left; settings: dose 5 µg/ml; method in brief: as §1
Pseudomonas aeruginosa [18] = assay: Bactericidal activity against Pseudomonas aeruginosa ATCC 9027 assessed as reduction in colony forming unit at 2.5 ug/ml measured at 4 hrs by time kill assay relative to control; type: functional; design: scale not given: the % may be the effect or the level left; settings: dose 2.5 µg/ml; method in brief: as §1
Pseudomonas aeruginosa [19] = assay: Bactericidal activity against Pseudomonas aeruginosa ATCC 9027 assessed as reduction in colony forming unit at 2.5 ug/ml measured at 6 hrs by time kill assay relative to control; type: functional; design: scale not given: the % may be the effect or the level left; settings: dose 2.5 µg/ml; method in brief: as §1
Staphylococcus aureus [20] = assay: Bactericidal activity against […] Staphylococcus aureus ATCC 25923 assessed as colony forming unit at 5 ug/ml measured at 4 hrs by time kill assay (reference value: 7.8 x 10^6 CFU/ml); type: functional; settings: dose 5 µg/ml
Method in brief: (§2)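 S. aureus overnight culture was adjusted in MHB to ~8 × 10⁵ CFU/mL. Compound was added and the mixture incubated at 37 °C with shaking (580 rpm) for 22 h. Aliquots were plated for colony counts at 2, 4, 6, 8 and 22 h, with a quantification limit of 100 CFU/mL. Runs were done in triplicate.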

Staphylococcus aureus [21] = assay: Bactericidal activity against […] Staphylococcus aureus ATCC 25923 assessed as colony forming unit at 5 ug/ml measured at 22 hrs by time kill assay (reference value: 2.9 x 10^9 CFU/ml); type: functional; settings: dose 5 µg/ml; method in brief: as §2
Staphylococcus aureus [22] = assay: Bactericidal activity against […] Staphylococcus aureus ATCC 25923 assessed as colony forming unit at 2.5 ug/ml measured at 8 hrs by time kill assay (reference value: 2.7 x 10^8 CFU/ml); type: functional; settings: dose 2.5 µg/ml; method in brief: as §2
Staphylococcus aureus [23] = assay: Bactericidal activity against […] Staphylococcus aureus ATCC 25923 assessed as colony forming unit at 1.25 ug/ml measured at 4 hrs by time kill assay (reference value: 7.8 x 10^6 CFU/ml); type: functional; settings: dose 1.25 µg/ml; method in brief: as §2
Staphylococcus aureus [24] = assay: Bactericidal activity against […] Staphylococcus aureus ATCC 25923 assessed as colony forming unit at 1.25 ug/ml measured at 8 hrs by time kill assay (reference value: 2.7 x 10^8 CFU/ml); type: functional; settings: dose 1.25 µg/ml; method in brief: as §2
[25] = Cytotoxicity against HEK293T cells assessed as reduction in cell viability measured after 24 hrs by MTT assay; type: cell-based, HEK-293T; settings: human
Method in brief: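 HEK293T or MCF-7 cells in IMDM with 10% FBS, seeded at 20,000 per well and grown overnight. Compounds at […] in fresh medium for 24 h at 37 °C, 5% CO₂. MTT then added for 4 h, precipitate dissolved overnight in SDS-HCl, absorbance read at 570 nm. Viability expressed relative to untreated cells, giving CC₅₀. Duplicate wells, at least two independent repeats.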

Influenza A virus = assay: Antiviral activity against Influenza A virus (A/Puerto Rico/8/34 (H1N1) infected in MDCK cells assessed as decrease in viral titer preincubated for 1 hr followed by viral infection and cultivated for 48 hrs followed by supernatant transferred to chicken erythrocyte for 1 hr followed by measuring ability to cause positive hemagglutination; type: functional, organism-based; settings: A/Puerto Rico/8/1934(H1N1)
Method in brief: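 MDCK monolayers in MEM were pre-incubated with compound for 1 h at 37 °C, then infected with 10-fold virus dilutions (10⁻¹–10⁻⁶) and held 48 h at 37 °C, 5% CO₂. Supernatant was mixed with an equal volume of 1% chicken erythrocytes, 60 min at room temperature. Titre was taken from the highest dilution giving full agglutination (log₁₀ EID₅₀). Triplicate per concentration.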

SMILES	MBC (Staphylococcus aureus [1]) [µg/mL]	MBC (Enterococcus faecalis) [µg/mL]	MBC (Escherichia coli [2]) [µg/mL]	MIC (Escherichia coli [3]) [µg/mL]	MBC (Staphylococcus aureus [4]) [µg/mL]	MBC (Staphylococcus aureus [5]) [µg/mL]	MBC (Staphylococcus aureus [6]) [µg/mL]	Activity (Pseudomonas aeruginosa [7]) [CFU/ml]	Activity (Pseudomonas aeruginosa [8]) [CFU/ml]	Activity (Pseudomonas aeruginosa [9]) [CFU/ml]	Activity (Pseudomonas aeruginosa [10]) [CFU/ml]	Activity (Pseudomonas aeruginosa [11]) [CFU/ml]	Activity (Pseudomonas aeruginosa [12]) [CFU/ml]	Activity (Pseudomonas aeruginosa [13]) [CFU/ml]	Activity (Pseudomonas aeruginosa [14]) [CFU/ml]	Activity (Pseudomonas aeruginosa [15]) [CFU/ml]	Activity (Pseudomonas aeruginosa [16])	Activity (Pseudomonas aeruginosa [17])	Activity (Pseudomonas aeruginosa [18])	Activity (Pseudomonas aeruginosa [19])	also measured
CCCCCCCCCCCC[N+]12CC[N+](Cc3ccccc3C[N+]34CC[N+](CCCCCCCCCCCC)(CC3)CC4)(CC1)CC2	1.2	1.6	3.1	1.6	1	1	1	<100	<100	<100	<100	<100	<100	1300	<100	300	>=99.9%	>=99.9%	>=99.9%	>=99.9%	Activity (Staphylococcus aureus [20]): <100 CFU/ml; Activity (Staphylococcus aureus [21]): <100 CFU/ml; Activity (Staphylococcus aureus [22]): <100 CFU/ml; Activity (Staphylococcus aureus [23]): <100 CFU/ml; Activity (Staphylococcus aureus [24]): <100 CFU/ml; CC50 at 24 h [25]: 4 µg/mL; EC50 (Influenza A virus): 1 µg/mL
CCCCCCCCCCCC[N+]12CC[N+](CCC[N+]34CC[N+](CCCCCCCCCCCC)(CC3)CC4)(CC1)CC2	1.2	3.1	3.1	1.6	1	1	1	<100	<100	<100	<100	<100	<100	<100	<100	<100	>=99.9%	>=99.9%	>=99.9%	>=99.9%	Activity (Staphylococcus aureus [20]): <100 CFU/ml; Activity (Staphylococcus aureus [21]): <100 CFU/ml; Activity (Staphylococcus aureus [22]): <100 CFU/ml; Activity (Staphylococcus aureus [23]): <100 CFU/ml; Activity (Staphylococcus aureus [24]): <100 CFU/ml; CC50 at 24 h [25]: 6.5 µg/mL; EC50 (Influenza A virus): 1.9 µg/mL
